The record followed here is ChEMBL document CHEMBL1150419, “Structure-activity relationships of a peptide inhibitor of the human FcRn:human IgG interaction” (Bioorg Med Chem, 2008).

For the assay, the target named is IgG receptor FcRn large subunit p51 (Homo sapiens, UniProt P55899). In words: Binding affinity to human FcRn at pH 6 by surface plasmon resonance assay. A digest of the protocol:
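Soluble human FcRn coupled to the dextran surface of a CM5 chip; peptide dilutions flowed over the chip. The equilibrium response at each dilution was plotted against concentration and fitted to a steady-state affinity model to give Kd.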
(In general: Surface plasmon resonance follows binding to a sensor surface in real time, without labels.)

IgG receptor FcRn large subunit p51, sequence (P55899 whole entry): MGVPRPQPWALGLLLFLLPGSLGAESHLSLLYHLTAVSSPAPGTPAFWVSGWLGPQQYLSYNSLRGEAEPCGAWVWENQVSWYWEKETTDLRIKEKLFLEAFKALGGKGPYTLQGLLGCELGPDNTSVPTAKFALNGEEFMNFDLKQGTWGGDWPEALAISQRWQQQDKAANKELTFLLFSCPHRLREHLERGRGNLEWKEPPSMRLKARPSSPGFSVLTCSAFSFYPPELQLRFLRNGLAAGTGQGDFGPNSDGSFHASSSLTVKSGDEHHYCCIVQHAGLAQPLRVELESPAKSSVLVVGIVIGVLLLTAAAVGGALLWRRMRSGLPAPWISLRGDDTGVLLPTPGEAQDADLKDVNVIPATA

Compound `CC(C)C[C@H](NC(=O)CNC(=O)CNC(=O)[C@H](Cc1ccccc1)NC(=O)[C@H](Cc1cnc[nH]1)NC(=O)CNC(=O)[C@@H](NC(=O)[C@@H](NC(=O)[C@H](Cc1ccccc1)NC(=O)[C@H](CCCNC(=N)N)NC(=O)[C@@H](N)CCC(N)=O)C(C)(C)S)[C@@H](C)O)C(=O)N[C@@H](Cc1ccc([N+](=O)[O-])cc1)C(=O)N1CCC[C@H]1C(=O)N[C@@H](CS)C(=O)N[C@@H](CC(N)=O)C(=O)NCC(=O)N1CCC[C@H]1C(=O)O` displayed a Kd of 180 µM. Next, `CC(C)C[C@H](NC(=O)CN(C)C(=O)[C@@H](C)NC(=O)[C@H](Cc1ccccc1)NC(=O)[C@H](Cc1cnc[nH]1)NC(=O)CNC(=O)[C@@H](NC(=O)[C@@H](NC(=O)[C@H](Cc1ccccc1)NC(=O)[C@H](CCCNC(=N)N)NC(=O)[C@@H](N)CCC(N)=O)C(C)(C)S)[C@@H](C)O)C(=O)N[C@@H](Cc1ccc(O)cc1)C(=O)N1CCC[C@H]1C(=O)N[C@@H](CS)C(=O)N[C@@H](CC(N)=O)C(=O)NCC(=O)N1CCC[C@H]1C(=O)O`: 0.19 µM; `CC(C)C[C@H](NC(=O)[C@@H](Cc1cnc[nH]1)NC(=O)CNC(=O)[C@H](Cc1ccccc1)NC(=O)[C@H](Cc1cnc[nH]1)NC(=O)CNC(=O)[C@@H](NC(=O)[C@@H](NC(=O)[C@H](Cc1ccccc1)NC(=O)[C@H](CCCN=C(N)N)NC(=O)[C@@H](N)CCC(N)=O)C(C)(C)S)[C@@H](C)O)C(=O)N[C@@H](Cc1ccc(O)cc1)C(=O)N1CCC[C@H]1C(=O)N[C@@H](CS)C(=O)N[C@@H](CC(N)=O)C(=O)NCC(=O)N1CCC[C@H]1C(=O)O`: 2 µM; `CC(C)C[C@H](NC(=O)CNC(=O)CNC(=O)[C@H](Cc1ccccc1)NC(=O)[C@H](Cc1cnc[nH]1)NC(=O)CNC(=O)[C@@H](NC(=O)[C@H](CCN)NC(=O)[C@H](Cc1ccccc1)NC(=O)[C@H](CCCN=C(N)N)NC(=O)[C@@H](N)CCC(N)=O)[C@@H](C)O)C(=O)N[C@@H](Cc1ccc(O)cc1)C(=O)N1CCC[C@H]1C(=O)N[C@@H](CC(=O)O)C(=O)N[C@@H](CC(N)=O)C(=O)NCC(=O)N1CCC[C@H]1C(=O)O`: 8.4 µM. Next, `CC(C)C[C@H](NC(=O)[C@@H]1CCCN1C(=O)[C@@H](Cc1ccccc1)NC(=O)[C@H](Cc1ccccc1)NC(=O)[C@H](Cc1cnc[nH]1)NC(=O)CNC(=O)[C@@H](NC(=O)[C@@H](NC(=O)[C@H](Cc1ccccc1)NC(=O)[C@H](CCCNC(=N)N)NC(=O)[C@@H](N)CCC(N)=O)C(C)(C)S)[C@@H](C)O)C(=O)N[C@@H](Cc1ccc(O)cc1)C(=O)N1CCC[C@H]1C(=O)N[C@@H](CS)C(=O)N[C@@H](CC(N)=O)C(=O)NCC(=O)N1CCC[C@H]1C(=O)O`: 3.8 µM; `CC(C)C[C@H](NC(=O)CNC(=O)CNC(=O)[C@H](Cc1ccccc1)NC(=O)[C@H](Cc1cnc[nH]1)NC(=O)CNC(=O)[C@@H](NC(=O)[C@H](CS)NC(=O)[C@H](Cc1ccccc1)NC(=O)[C@H](CCCNC(=N)N)NC(=O)[C@@H](N)CCC(N)=O)[C@@H](C)O)C(=O)N[C@@H](Cc1ccc(O)cc1)C(=O)N1CCC[C@H]1C(=O)N[C@@H](CS)C(=O)N[C@@H](CC(N)=O)C(N)=O`: 6.1 µM; `CC(C)C[C@H](NC(=O)CNC(=O)CNC(=O)[C@H](Cc1c(F)c(F)c(F)c(F)c1F)NC(=O)[C@H](Cc1cnc[nH]1)NC(=O)CNC(=O)[C@@H](NC(=O)[C@@H](NC(=O)[C@H](Cc1ccccc1)NC(=O)[C@H](CCCN=C(N)N)NC(=O)[C@@H](N)CCC(N)=O)C(C)(C)S)[C@@H](C)O)C(=O)N[C@@H](Cc1ccc(O)cc1)C(=O)N1CCC[C@H]1C(=O)N[C@@H](CS)C(=O)N[C@@H](CC(N)=O)C(=O)NCC(=O)N1CCC[C@H]1C(=O)O`: 70 µM. The same measure for `CC(=O)Nc1ccc(C[C@H](NC(=O)[C@H](Cc2cnc[nH]2)NC(=O)CNC(=O)[C@@H](NC(=O)[C@@H](NC(=O)[C@H](Cc2ccccc2)NC(=O)[C@H](CCCN=C(N)N)NC(=O)[C@@H](N)CCC(N)=O)C(C)(C)S)[C@@H](C)O)C(=O)NCC(=O)NCC(=O)N[C@@H](CC(C)C)C(=O)N[C@@H](Cc2ccc(O)cc2)C(=O)N2CCC[C@H]2C(=O)N[C@@H](CS)C(=O)N[C@@H](CC(N)=O)C(=O)NCC(=O)N2CCC[C@H]2C(=O)O)cc1`: 270 µM; for `CC(C)C[C@H](NC(=O)[C@H]1CSC2C[C@@H](NC(=O)[C@H](Cc3ccccc3)NC(=O)[C@H](Cc3cnc[nH]3)NC(=O)CNC(=O)[C@@H](NC(=O)[C@H](NC(=O)[C@H](Cc3ccccc3)NC(=O)[C@@H](N)CCCNC(=N)N)C(C)(C)S)[C@@H](C)O)C(=O)N21)C(=O)N[C@@H](Cc1ccc(O)cc1)C(=O)N1CCC[C@H]1C(=O)N[C@@H](CS)C(=O)O` (stereo not given in full): 0.99 µM; for `CC(C)C[C@H](NC(=O)[C@@H](Cc1ccc(O)cc1)NC(=O)CNC(=O)[C@H](Cc1ccccc1)NC(=O)[C@H](Cc1cnc[nH]1)NC(=O)CNC(=O)[C@@H](NC(=O)[C@@H](NC(=O)[C@H](Cc1ccccc1)NC(=O)[C@H](CCCN=C(N)N)NC(=O)[C@@H](N)CCC(N)=O)C(C)(C)S)[C@@H](C)O)C(=O)N[C@@H](Cc1ccc(O)cc1)C(=O)N1CCC[C@H]1C(=O)N[C@@H](CS)C(=O)N[C@@H](CC(N)=O)C(=O)NCC(=O)N1CCC[C@H]1C(=O)O`: 1.5 µM. On to `CC(C)C[C@H](NC(=O)CNC(=O)CNC(=O)[C@H](Cc1ccccc1)NC(=O)[C@H](Cc1cnc[nH]1)NC(=O)CNC(=O)[C@@H](NC(=O)[C@@H](NC(=O)[C@H](Cc1ccccc1)NC(=O)[C@H](CCCNC(=N)N)NC(=O)[C@@H](N)CCC(N)=O)C(C)(C)S)[C@@H](C)O)C(=O)N(C)[C@@H](Cc1ccc(O)cc1)C(=O)N1CCC[C@H]1C(=O)N[C@@H](CS)C(=O)N[C@@H](CC(N)=O)C(=O)NCC(=O)N1CCC[C@H]1C(=O)O`, for which the Kd turned out to be 92 µM.

With `CC(C)C[C@@H](NC(=O)CNC(=O)CNC(=O)[C@@H](Cc1ccccc1)NC(=O)[C@H](Cc1cnc[nH]1)NC(=O)CNC(=O)[C@@H](NC(=O)[C@H](NC(=O)[C@H](Cc1ccccc1)NC(=O)[C@H](CCCNC(=N)N)NC(=O)[C@@H](N)CCC(N)=O)C(C)(C)S)[C@@H](C)O)C(=O)N[C@@H](Cc1ccc(O)cc1)C(=O)N1CCC[C@H]1C(=O)N[C@H](CS)C(=O)N[C@@H](CC(N)=O)C(=O)NCC(=O)N1CCC[C@H]1C(=O)O`, the equilibrium dissociation constant (Kd) is greater than 250 µM. In turn, `CC(C)C[C@H](NC(=O)CNC(=O)CNC(=O)[C@H](Cc1ccccc1)NC(=O)[C@H](Cc1cnc[nH]1)NC(=O)CNC(=O)[C@@H](NC(=O)[C@H](NC(=O)[C@H](Cc1ccccc1)NC(=O)[C@H](CCCNC(=N)N)NC(=O)[C@@H](N)CCC(N)=O)C(C)(C)S)[C@@H](C)O)C(=O)N[C@@H](Cc1ccc(O)cc1)C(=O)N1CCC[C@@H]1C(=O)N[C@H](CS)C(=O)N[C@@H](CC(N)=O)C(=O)NCC(=O)N1CCC[C@H]1C(=O)O` registered an equilibrium dissociation constant (Kd) greater than 250 µM. On to `CC(C)C[C@H](NC(=O)CNC(=O)CNC(=O)[C@H](Cc1ccc(N)cc1)NC(=O)[C@H](Cc1cnc[nH]1)NC(=O)CNC(=O)[C@@H](NC(=O)[C@@H](NC(=O)[C@H](Cc1ccccc1)NC(=O)[C@H](CCCN=C(N)N)NC(=O)[C@@H](N)CCC(N)=O)C(C)(C)S)[C@@H](C)O)C(=O)N[C@@H](Cc1ccc(O)cc1)C(=O)N1CCC[C@H]1C(=O)N[C@@H](CS)C(=O)N[C@@H](CC(N)=O)C(=O)NCC(=O)N1CCC[C@H]1C(=O)O`, for which the affinity, expressed as Kd, was 1 µM. This lies in the single-digit micromolar range. Next, `CC(C)C[C@H](NC(=O)CNC(=O)CNC(=O)[C@@H](Cc1ccccc1)NC(=O)[C@H](Cc1cnc[nH]1)NC(=O)CNC(=O)[C@@H](NC(=O)[C@@H](NC(=O)[C@H](Cc1ccccc1)NC(=O)[C@H](CCCN=C(N)N)NC(=O)[C@@H](N)CCC(N)=O)C(C)(C)S)[C@@H](C)O)C(=O)N[C@@H](Cc1ccc(O)cc1)C(=O)N1CCC[C@H]1C(=O)N[C@@H](CS)C(=O)N[C@@H](CC(N)=O)C(=O)NCC(=O)N1CCC[C@H]1C(=O)O`: greater than 250 µM; `CC(C)C[C@H](NC(=O)CNC(=O)[C@@H](CC(=O)O)NC(=O)[C@H](Cc1ccccc1)NC(=O)[C@H](Cc1cnc[nH]1)NC(=O)CNC(=O)[C@@H](NC(=O)[C@@H](NC(=O)[C@H](Cc1ccccc1)NC(=O)[C@H](CCCN=C(N)N)NC(=O)[C@@H](N)CCC(N)=O)C(C)(C)S)[C@@H](C)O)C(=O)N[C@@H](Cc1ccc(O)cc1)C(=O)N1CCC[C@H]1C(=O)N[C@@H](CS)C(=O)N[C@@H](CC(N)=O)C(=O)NCC(=O)N1CCC[C@H]1C(=O)O`: 0.58 µM.

As to `CC(C)C[C@H](NC(=O)CNC(=O)CN(C)C(=O)[C@H](Cc1ccccc1)NC(=O)[C@H](Cc1cnc[nH]1)NC(=O)CNC(=O)[C@@H](NC(=O)[C@@H](NC(=O)[C@H](Cc1ccccc1)NC(=O)[C@H](CCCN=C(N)N)NC(=O)[C@@H](N)CCC(N)=O)C(C)(C)S)[C@@H](C)O)C(=O)N[C@@H](Cc1ccc(O)cc1)C(=O)N1CCC[C@H]1C(=O)N[C@@H](CS)C(=O)N[C@@H](CC(N)=O)C(=O)NCC(=O)N1CCC[C@H]1C(=O)O`, the Kd is 2 µM. For `CC(C)C[C@H](NC(=O)CNC(=O)CNC(=O)[C@H](Cc1ccccc1)NC(=O)[C@H](Cc1cnc[nH]1)NC(=O)CNC(=O)[C@@H](NC(=O)[C@H](NC(=O)[C@H](Cc1ccccc1)NC(=O)[C@@H](CCCN=C(N)N)NC(=O)[C@@H](N)CCC(N)=O)C(C)(C)S)[C@@H](C)O)C(=O)N[C@@H](Cc1ccc(O)cc1)C(=O)N1CCC[C@H]1C(=O)N[C@H](CS)C(=O)N[C@@H](CC(N)=O)C(=O)NCC(=O)N1CCC[C@H]1C(=O)O`, the Kd stood at 0.28 µM. `CC(C)C[C@H](NC(=O)CNC(=O)CNC(=O)[C@H](Cc1ccccc1)N(C)C(=O)[C@H](Cc1cnc[nH]1)NC(=O)CNC(=O)[C@@H](NC(=O)[C@@H](NC(=O)[C@H](Cc1ccccc1)NC(=O)[C@H](CCCN=C(N)N)NC(=O)[C@@H](N)CCC(N)=O)C(C)(C)S)[C@@H](C)O)C(=O)N[C@@H](Cc1ccc(O)cc1)C(=O)N1CCC[C@H]1C(=O)N[C@@H](CS)C(=O)N[C@@H](CC(N)=O)C(=O)NCC(=O)N1CCC[C@H]1C(=O)O` registered a Kd greater than 250 µM.

As to `CC(C)C[C@H](NC(=O)CNC(=O)CNC(=O)[C@H](Cc1ccccc1)NC(=O)[C@H](Cc1cnc[nH]1)NC(=O)CNC(=O)[C@@H](NC(=O)[C@H](NC(=O)[C@H](Cc1ccccc1)NC(=O)[C@H](CCCNC(=N)N)NC(=O)[C@@H](N)CCC(N)=O)C(C)(C)S)[C@@H](C)O)C(=O)N[C@H](Cc1ccc(O)cc1)C(=O)N1CCC[C@H]1C(=O)N[C@H](CS)C(=O)N[C@@H](CC(N)=O)C(=O)NCC(=O)N1CCC[C@H]1C(=O)O`, the Kd was greater than 250 µM.

One may read the Kd as the free concentration of one partner at which half of the binding sites on the other are occupied at equilibrium, for simple one-to-one binding.
